Source: PubChem BioAssay
Only some compounds are listed: those with a hit (about 1.7% of all), similar ones and a draw of the others.
PGC1a acetyl inh: modulators of PGC1a acetylation | U2OS PGC1a acetylation, AlphaScreen anti-acetyl-lysine; with virally co-expressed GCN5 acetyltransferase | inhibition, % at 15.6 µM | 0.17% of 350,000 active;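 active means every replicate shows inhibition of at least 40%; inconclusive means mean inhibition at least 40% but some replicate below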
CAL PDZ FP-1: CAL PDZ (human) peptide binding inhibition; 0.92% of 300,000 active; inhibition, % at 24.9 µM; purified CAL PDZ, TMR-peptide fluorescence polarization, 1 h;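 active means mean inhibition of at least 30% with at least half of replicates also reaching 30%; inconclusive means no clear call, values can overlap the other calls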
miR122 inh: blocks miR-122 activity in Huh7 sensor cells; Huh7 miR-122 Renilla luciferase sensor, 48 h; neutral wells = 0, positive control = 100; activation (reporter increase), % at 12.5 µM; 0.3% of 340,000 active; AID 602342;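 active means mean replicate activation score at least 90 and every replicate individually at or above 90; inconclusive means only one of the two criteria met; inactive means neither criterion met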;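 further: higher luciferase means less miR-122 activity so hits act as miR-122 inhibitors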
ARNT TACC3 PPI: disrupts binding between human ARNT and TACC3; AlphaScreen His-ARNT PAS-B/GST-TACC3 binding, luminescence; TACC3 fragment carries E629A point mutation; inhibition, % at 9.99 µM; 0.66% of 390,000 active; AID 623870;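 active means mean inhibition of replicates at least 50% and at least half of replicates each reaching 50%; inconclusive means half or more replicates reach 50% but mean below 50%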
F508del corr: correctors of CFTR F508del function in bronchial epithelial cells. activity (quench increase), % at 7.58 µM. CFBE cells, YFP halide quenching; stimulated with forskolin plus potentiator P3; % fluorescence drop versus neutral controls. 0.36% of 350,000 active;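 active means mean added fluorescence quench of at least 8% versus neutral control, with both replicates also reaching 8%; inconclusive means only one of the mean or replicate conditions met; inactive means mean below 8% and not both replicates reaching 8%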;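 further: cells transiently co-express mutant CFTR-F508del with the halide-sensitive YFP; corrector assay measuring rescue of mutant channel to the surface after 24 h compound exposure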
CAL PDZ FP-2: human CAL PDZ-peptide interaction inhibition | Q9HD26 | purified CAL PDZ, TMR-peptide fluorescence polarization, 1 h | inhibition, % at 20 µM | 0.02% of 330,000 active | AID 504414;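 active means highest replicate inhibition of at least 40%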
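Test system: purified CerCALP PDZ construct; Compound dosing: one concentration, 20 µM compound; Also added: TMR-labelled reporter peptide T*-PRC34 bound in PDZ groove; Read-out: inhibition from polarization loss; Controls: unlabelled peptide and DMSO controls; Signal: FP readout, S and P plane fluorescence; Incubation: 1 h at RT.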
A number is an active result; – = inactive; ? = inconclusive; · = no result shown; ! = not active in a repeat.

SMILES | PGC1a acetyl inh | CAL PDZ FP-1 | miR122 inh | ARNT TACC3 PPI | F508del corr | CAL PDZ FP-2
Cc1nc2ccccn2c1C(=O)NN=C1CCCC1 | · | – | · | 19.8 | – | –
COc1ccc(N=C(c2ccccc2)c2c(C)[nH]n(-c3ccccc3)c2=O)c(OC)c1 | – | 36.3 | – | – | – | –
O=C(Nc1cccc2ccccc12)C1CCN(C(=O)NCc2ccccc2)CC1 | – | – | – | – | · | –
CCCNC(=O)C1CCC(CNS(=O)(=O)c2ccc3c(c2)CC(C)N3C(C)=O)CC1 (stereo unspecified) | – | 82.3 | – | – | – | –
NC1=CC(=O)C(=O)c2ccccc21 | · | – | – | 18 | – | –
CO[C@H]1CN(C)C(=O)c2ccc(NS(=O)(=O)c3ccc(-c4ccccc4)cc3)cc2OC[C@@H](C)NC[C@H]1C | – | · | · | – | – | ·
C[C@@H]1CN([C@@H](C)CO)C(=O)c2cc(NS(=O)(=O)c3ccc(Cl)cc3)ccc2O[C@@H]1CN(C)Cc1ccc(C(F)(F)F)cc1 | – | · | – | · | 9.8 | ·
Cc1cc(S(=O)(=O)NCCCn2ccnc2)c(C)cc1Cl | · | – | · | – | – | –
CC1CC(C)CN(CCCNS(=O)(=O)c2ccc3c(c2)CCN3C(=O)C2CC2)C1 (stereo unspecified) | – | 119.8 | – | – | – | –
C[C@H]1CN([C@@H](C)CO)C(=O)CCCn2nncc2CO[C@@H]1CN(C)S(=O)(=O)c1cn(C)cn1 | – | · | – | – | – | ·
CCOc1ccc(CN2CCN(Cc3cccn3-c3cccnc3)CC2CCO)cc1 (stereo unspecified) | · | 78 | · | – | · | –
CO[C@@H]1CN(C)C(=O)c2cc(NC(=O)c3ccc(F)cc3)ccc2OC[C@@H](C)N(C(C)=O)C[C@H]1C | – | · | – | – | – | ·
Cc1c(N(C)C)nc2ccccc2c1N | – | – | – | – | · | –
O=C(CN1C(=O)NC2NC(=O)NC21)N/N=C/c1ccccc1O (stereo unspecified) | – | – | · | 66.0 | – | –
CC1=CCC2C(=O)N(c3cccc(C(=O)NCc4ccccc4)c3)C(=O)C2C1 (stereo unspecified) | 63.2 | – | – | – | – | –
c1ccc2c(c1)CCCC2C1=NCCN1 (stereo unspecified) | – | – | – | – | – | –
Nc1nc(C2CCCN2S(=O)(=O)c2ccc(Cl)cc2)cs1 (stereo unspecified) | – | 45.7 | – | – | · | –
CC1CN(CCOc2ccc(F)cc2)CC(C)O1 (stereo unspecified) | – | 42.1 | – | – | – | –
O=C1C(Cl)=C(N2CCOCC2)C(=O)N1c1cccc(Cl)c1 | – | – | – | – | · | ·
CN(C)C1(CNC(=O)Nc2ccccc2)CCCCC1 | – | – | – | – | – | –
Cc1noc(C)c1CSc1nc2[nH]ncc2c(=O)n1-c1ccccc1 | · | – | – | – | · | –
COc1ccc(-n2c(=O)cc(N3CCN(c4ccccc4)CC3)[nH]c2=O)cc1 | – | · | – | – | · | –
O=S(Cc1ccc(Cl)cc1)CC(O)(c1ccccc1)c1ccccc1 (stereo unspecified) | – | – | 146.7 | – | · | –
COc1ccc(CCN2C(=O)C(Oc3ccccc3C)C2c2ccc3c(c2)OCO3)cc1 (stereo unspecified) | – | – | – | – | – | –
CCOC(=O)C1=CN(Cc2ccco2)S(=O)(=O)NC1c1ccc(C(F)(F)F)cc1 (stereo unspecified) | – | – | – | – | 8.1 | –
Cc1ccc(C(C)C)c(OCCn2ccnc2C)c1 | – | – | – | – | – | –
CN(C)c1ccc(N/C=C/C(=O)c2ccccc2)cc1 | – | · | – | – | · | –
O=C(/C=C/c1ccccc1)Oc1cccc2cccnc12 | · | – | – | 46.9 | · | –
COc1ccc2c3c([nH]c2c1)[C@@H](CO)N(Cc1nccs1)CC31CCN(Cc2nccs2)CC1 | – | · | · | · | – | ·
